Reference: PMC4893941 (Journal of medicinal chemistry, 2016)

Experiments:
[1] = Octanol–water partition coefficients; format: physicochemical; details: 1-octanol/water partition, UV–vis absorbance
In short: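 Octanol and water were mutually presaturated. A 64 μM stock of test compound in water-saturated octanol was vortexed 10 min with water. After phase separation, the octanol layer was diluted and its UV–vis absorbance read. log P was calculated from octanol absorbance before versus after partitioning and the water/octanol phase volumes.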

human glioma T98G cells = assay: Time-dependent cellular uptake; format: cell-based; details: 10 μM; for cellular uptake after 24 h, fold higher than 7: relative to BODIPY 7
In short: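 T98G glioma cells were seeded at 15 000/well in EMEM with 10% FBS and grown 24 h. They were then exposed to 10 μM test compound for 0, 1, 2, 4, 8 or 24 h, PBS-washed and lysed in 0.25% Triton X-100/PBS. Fluorescence at 485/590 nm was read against compound standard curves (0.3125–10 μM). Cell number came from a CyQuant cell standard curve, and uptake was expressed as nM per cell.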

[2] = system: human hCMEC/D3 brain endothelial cell monolayers; assay: BBB permeability across hCMEC/D3 cell monolayers; format: in vitro ADME; details: hCMEC/D3 monolayer; for Pe (permeability coefficient): 50 μM in transport buffer, 0–45 min
In short: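 hCMEC/D3 cells were grown 48 h on 0.4 μm PET Transwell inserts in EBM-2 with 5% FBS, hydrocortisone, ascorbate, lipid concentrate, HEPES and bFGF. Monolayers were checked by microscopy. Test compound or lucifer yellow (50 μM) in HBSS/HEPES/pyruvate transport buffer was added to the upper chamber at 37 °C. Inserts were moved to fresh buffer at 10 and 25 min, and the lower chamber was sampled at 10, 25 and 45 min. Fluorescence was read at 485/590 nm (compound) or 425/538 nm (LY) against standard curves. Pe came from clearance-slope fits, cell inserts minus cell-free inserts, in triplicate.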

Substance	log P [1]	cellular uptake at 24 h (human glioma T98G cells) [nM/cell]	cellular uptake after 24 h, fold higher than 7 (human glioma T98G cells)	Pe (permeability coefficient) [2]	Pe relative to LY ([2]; relative to lucifer yellow) [fold]
8-(1,2-Carboranyl-1-thio)-2-ethyl-1,3,6,7-tetramethyl-BODIPY [5b]	1.95	1.5 ± 0.05	about 436 fold	2.6 ± 0.9 × 10^−5 cm/s	–
8-(1,2-Carboranyl-1-thio)-BODIPY [1b]	1.50	0.23 ± 0.05	67 fold	16.4 ± 3.3 × 10^−5 cm/s	7
8-(1,2-Carboranyl-1-thio)-1,3-dimethyl-BODIPY [2b]	1.69	0.36 ± 0.03	106 fold	6.0 ± 1.0 × 10^−5 cm/s	–
8-[4-(2-Methyl-1,2-carboranyl)methylphenyl]-BODIPY [compound 4]	2.11	0.41 ± 0.03	118 fold	–	–
lucifer yellow [LY, reference compound]	–	–	–	2.2 ± 0.8 × 10^−5 cm/s	–
8-(1,2-Carboranyl-1-thio)-3-chloro-2-ethyl-1,3,6,7-tetramethyl-BODIPY [6b]	1.93	0.46 ± 0.06	135 fold	5.4 ± 0.6 × 10^−5 cm/s	–
